Assay outcomes deposited in PubChem by The Scripps Research Institute Molecular Screening Center.
Only some compounds are listed: those with a hit (about 2.9% of all), similar ones and a draw of the others.
PRMT1 FP inh: inhibitors of human PRMT1 | recombinant PRMT1, activity-based probe fluorescence polarization | inhibition, % at 2.79 µM | 370,000 tested, 1.3% active | AID 652257;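 active = inhibition above about 21% made by adding two undisclosed values, limit read from the data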
TCR-CD3 inh: blocks the human TCR-CD3 interaction; AID 651800; 360,000 tested, 0.37% active; inhibition, % at 9.4 µM; TAMRA-labeled TCR probe fluorescence, biochemical; in the data active = inhibition above about 19%;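 note: recombinant mutant TCR 2C K166C tagged with TAMRA read by polarization; 0% = receptor in buffer alone and 100% = receptor with positive control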
SIAE primary: human SIAE inhibition, primary screen; SIAE FP-Rh probe binding, fluorescence polarization; Q9HAT2; 370,000 tested, 0.69% active; AID 1053197; inhibition, % at 9.66 µM;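 active = inhibition above a cutoff: mean of compounds within the control limits plus 3 SD of those, cut at about 17% in these data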;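 note: 0% = plate median of compound wells and 100% = probe without SIAE protein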
mABHD4 FP: ABHD4 (mouse) inhibition, primary FP screen | Q8VD66 | purified mABHD4, FP-Rh probe fluorescence polarization | inhibition, % at 8.92 µM | 370,000 tested, 0.54% active;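 active = inhibition exceeding the mean over every tested compound plus 3 SD, cut at about 30% in these data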;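 note: 0% = plate median of compound wells and 100% = S159A mutant with DMSO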
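Assay system: Wild-type mouse ABHD4 protein | Medium: HEPES pH 7.0 buffer, 150 mM NaCl, 0.01% Pluronic F-127 | Incubation: Enzyme–compound pre-incubation 45 min, then probe 60 min, both 25 °C | Technique: Fluorescence polarization with parallel and perpendicular emission, 525/598 nm | Evaluation: % inhibition of FP-Rh probe binding versus controls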
HTRA1 inhibitor: blocks human HTRA1 serine peptidase. recombinant HTRA1, FP-rhodamine activity-based probe, fluorescence polarization. inhibition, % at 5.96 µM. 340,000 tested, 0.5% active; in the data active = inhibition above about 36%;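 note: 0% = enzyme with DMSO and 100% = wells lacking enzyme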
Target sequence (Q92743 whole entry, looked up): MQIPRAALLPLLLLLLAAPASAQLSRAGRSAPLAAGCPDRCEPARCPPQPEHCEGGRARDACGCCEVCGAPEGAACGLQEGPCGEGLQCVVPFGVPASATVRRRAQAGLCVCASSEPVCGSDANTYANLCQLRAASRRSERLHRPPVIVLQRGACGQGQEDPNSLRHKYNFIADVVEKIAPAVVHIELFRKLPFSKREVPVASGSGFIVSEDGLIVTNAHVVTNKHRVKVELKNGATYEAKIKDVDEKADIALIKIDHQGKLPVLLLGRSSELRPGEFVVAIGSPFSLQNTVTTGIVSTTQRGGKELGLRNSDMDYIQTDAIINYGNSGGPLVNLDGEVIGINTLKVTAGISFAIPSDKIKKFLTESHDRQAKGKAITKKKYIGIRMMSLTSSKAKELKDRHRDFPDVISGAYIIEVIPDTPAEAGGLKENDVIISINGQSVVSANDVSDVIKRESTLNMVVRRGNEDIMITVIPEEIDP
PAD4 inh: PAD4 (human) enzyme inhibition. recombinant PAD4, RCA probe fluorescence polarization. Q9UM07. inhibition, % at 6.36 µM. 330,000 tested, 0.41% active. AID 485272;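 active = percent inhibition above a cutoff equal to the mean of all tested compounds plus 3 SD, cut at about 15% in these data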;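 note: 0% = PAD4 with RCA probe and DMSO and 100% = probe without PAD4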
mABHD4 conf: confirmation of mouse ABHD4 inhibitors; purified mABHD4, FP-Rh probe fluorescence polarization; shares compounds with mABHD4 FP; AID 720658; inhibition, % at 8.92 µM; 1,800 tested, 55% active;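 active = mean inhibition across replicates above the hit cutoff set in the primary screen, cut at about 30% in these data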;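 note: 0% = wild-type ABHD4 with DMSO and 100% = catalytically dead S159A mutant with DMSO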
An asterisk follows results filed as active; nt = no result shown.

SMILES	PRMT1 FP inh	TCR-CD3 inh	SIAE primary	mABHD4 FP	HTRA1 inhibitor	PAD4 inh	mABHD4 conf
COc1cc(/C=C2/C(=O)NN(c3cccc(Cl)c3)C2=O)cc(OC)c1O	22*	2	9	36*	6	-3	16
CC(C)CC(NC(=O)C1CCC(C)CC1)C(=O)NCc1ccco1 (centres undefined)	0	1	-6	-1	8	-3	nt
O=[N+]([O-])c1ccc(NN=Cc2ccccc2O)nc1	0	4	-2	12	-2	nt	nt
N#C/C(=C\c1ccc(-c2ccccc2)o1)C(=O)Nn1cnnc1	1	-4	-16	47*	-3	0	1
Cn1c(-c2ccccc2)c(C(=O)CCl)c2ccccc21	2	1	-2	-3	-13	nt	nt
O=C(CCN1C(=O)/C(=C\c2ccccc2)SC1=S)NCCCN1CCOCC1	12	-4	2	-32	-11	-41	nt
COC(=O)C1=C(C)N(Cc2ccc(C(F)(F)F)cc2)C(=NCc2ccccc2)NC1c1ccccc1 (centres undefined)	-3	-3	-12	33*	nt	nt	48*
COC(=O)C1CN(C2CCCC2)CCS(=O)(=O)N1Cc1cn(Cc2ccc(Cl)cc2)nn1 (centres undefined)	0	nt	3	-2	nt	nt	nt
COc1ccc2c(c1)c(/C=N/Nc1ccc(C(=O)O)cc1)c(C)n2C	5	11	-4	6	6	-6	nt
CCOc1cc(/C=C2/C(=O)NN(c3cccc(Cl)c3)C2=O)ccc1O	18	-5	6	36*	-4	2	38*
COc1ccc(-c2cccc3[nH]c4c(c23)CCN2C(=O)[C@H]3[C@H](C)ON(C)[C@H]3C[C@@H]42)cc1	-5	3	6	4	nt	nt	nt
CCCC1CCC2(CCCN2CCOC(=O)Nc2ccc(OC)cc2)CC1 (centres undefined)	-2	nt	5	12	nt	nt	nt
CCCC(=O)Nc1nc(C)c(-c2csc(Nc3cc(OC)ccc3OC)n2)s1	2	0	3	32*	30	-2	58*
CN(C)CCCNC(=O)c1c(N)[nH]c(C(=O)c2ccc(Br)cc2)c1-c1ccc(Br)cc1	1	9	6	7	nt	nt	nt
O=C(C=Cc1ccco1)c1ccc([N+](=O)[O-])cc1	23*	5	10	37*	2	nt	5
CCN(CC)C(=O)CN1C(=O)C2CCCCN2C(=O)c2ccccc21 (centres undefined)	2	nt	0	5	nt	nt	nt
COc1ccccc1N1C(=O)C2C(c3ccc(F)cc3)NN(C(=O)c3ccc(C)cc3)C2C1=O (centres undefined)	-3	-4	1	34*	1	-3	24
CNC(=O)c1c(NC(=O)CS(=O)(=O)c2ccccc2)sc(C)c1C	3	1	5	-9	-2	-5	nt
COc1ccc(S(=O)(=O)N(C(=O)c2ccco2)c2cc3sc(=O)oc3c3ccccc23)cc1	94*	3	-53	54*	22	9	31*
CC1=NN(Cc2ccccc2)C(=O)C1C(c1ccc(Cl)cc1)C(C#N)C#N (centres undefined)	4	-8	8	83*	33	-3	29
CC(C)[C@@H]1CC[C@@H](C)C[C@H]1OC[B-](F)(F)F	-7	-6	8	43*	nt	nt	47*
NC(=S)NN=Cc1nccc2c(N)cccc12	18	4	6	36*	16	nt	44*
CC(C)N1CCCCC(NC(=O)c2ccccc2)C1=O (centres undefined)	9	nt	-3	-4	nt	nt	nt
COc1ccc(/C=C/C(=O)Nc2cccnc2Cl)cc1	-5	9	-4	97*	8	3	-4
O=C(/C=C/Nc1ccc(Nc2ccccc2)cc1)c1cccs1	4	-1	11	34*	33	nt	-2
Cc1ccccc1C(=O)NNC1CC(=O)N(c2ccc3c(c2)OCCO3)C1=O (centres undefined)	0	-7	3	11	1	2	nt
O=C(c1cccc(Cl)c1)N1CCN(c2ccnc3cc(Cl)ccc23)CC1	0	nt	-2	-1	nt	nt	nt
COc1cccc(Nc2ccc(C(=O)O)cc2N)c1	5	1	-2	22	15	4	nt
